In brackets after ≈: the same amount, converted by molar mass.
Experiments:
Type in all cases: functional
Staphylococcus aureus [1] = experiment: Antimicrobial activity against Staphylococcus aureus after 24 hrs by broth microdilution method
Outline: (§1)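 Broth microdilution following NCCLS M7-A4; ATCC strains and clinical isolates from a provincial hospital.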

Staphylococcus aureus [2] = experiment: Antimicrobial activity against methicillin-resistant Staphylococcus aureus after 24 hrs by broth microdilution method
Outline: (§2)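 Broth microdilution following NCCLS M7-A4, using ATCC strains and clinical isolates from a provincial hospital.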

Escherichia coli [3] = experiment: Antimicrobial activity against Escherichia coli isolate 2 after 24 hrs by broth microdilution method; details: isolate 2, 24 h; outline: as §1
[4] = test system: Staphylococcus epidermidis; experiment: Antimicrobial activity against Staphylococcus epidermidis after 24 hrs by broth microdilution method; outline: as §1
Staphylococcus aureus [5] = experiment: Antimicrobial activity against methicillin-susceptible Staphylococcus aureus after 24 hrs by broth microdilution method; outline: as §1
Escherichia coli [6] = experiment: Antimicrobial activity against Escherichia coli isolate 1 after 24 hrs by broth microdilution method; details: isolate 1, 24 h; outline: as §1
Streptococcus pneumoniae = experiment: Antimicrobial activity against penicillin-resistant Streptococcus pneumoniae after 24 hrs by broth microdilution method; outline: as §2
Enterococcus faecalis = experiment: Antimicrobial activity against Enterococcus faecalis after 24 hrs by broth microdilution method; outline: as §1
[7] = test system: Staphylococcus epidermidis; experiment: Antimicrobial activity against methicillin-susceptible Staphylococcus epidermidis after 24 hrs by broth microdilution method; outline: as §1
[8] = test system: Staphylococcus epidermidis; experiment: Antimicrobial activity against methicillin-resistant Staphylococcus epidermidis after 24 hrs by broth microdilution method; outline: as §2
Moraxella catarrhalis = experiment: Antimicrobial activity against Moraxella catarrhalis after 24 hrs by broth microdilution method; outline: as §1

Row | Structure (SMILES) | MIC (Staphylococcus aureus [1]) | MIC (Staphylococcus aureus [2]) | MIC (Escherichia coli [3]) | MIC [4] | MIC (Staphylococcus aureus [5]) | MIC (Escherichia coli [6]) | MIC (Streptococcus pneumoniae) | MIC (Enterococcus faecalis) | MIC [7] | MIC [8] | MIC (Moraxella catarrhalis)
1 | C=C1C[C@@H](C(=O)Nc2ccc(F)c[n+]2[O-])N(C(=O)[C@H](CCCC)CN(O)C=O)C1 | 1 µg/mL (≈ 2.45 µM) | 0.5 µg/mL (≈ 1.22 µM) | > 64 µg/mL | 1 µg/mL (≈ 2.45 µM) | 4 µg/mL (≈ 9.79 µM) | > 64 µg/mL | – | – | – | – | –
2 | O=CN(O)C[C@@H](CC1CCCC1)C(=O)N1CC=C[C@H]1C(=O)N1CCOCC1 | 64 µg/mL (≈ 169 µM) | 32 µg/mL (≈ 84.3 µM) | > 64 µg/mL | 64 µg/mL (≈ 169 µM) | 64 µg/mL (≈ 169 µM) | > 64 µg/mL | – | – | – | – | –
3 | C[C@H](NC(=O)[C@@H]1C=CCN1C(=O)[C@H](CC1CCCC1)CN(O)C=O)c1ccccc1 | 4 µg/mL (≈ 9.67 µM) | 4 µg/mL (≈ 9.67 µM) | > 64 µg/mL | 8 µg/mL (≈ 19.3 µM) | 16 µg/mL (≈ 38.7 µM) | > 64 µg/mL | – | – | – | – | –
4 | O=CN(O)C[C@@H](CC1CCCC1)C(=O)N1CC=C[C@H]1C(=O)Nc1ccc(F)cn1 | 0.25 µg/mL (≈ 0.618 µM) | 0.125 µg/mL (≈ 0.309 µM) | 16 µg/mL (≈ 39.6 µM) | 0.125 µg/mL (≈ 0.309 µM) | 0.5 µg/mL (≈ 1.24 µM) | 32 µg/mL (≈ 79.1 µM) | – | – | – | – | –
5 | CCCC[C@H](CN(O)C=O)C(=O)N1C[C@@H](F)C[C@H]1C(=O)Nc1ncc(C)s1 | 8 µg/mL (≈ 20 µM) | 8 µg/mL (≈ 20 µM) | – | – | 8 µg/mL (≈ 20 µM) | – | 0.06 µg/mL (≈ 0.15 µM) | > 16 µg/mL | 4 µg/mL (≈ 9.99 µM) | 8 µg/mL (≈ 20 µM) | 0.25 µg/mL (≈ 0.624 µM)
6 | CCCC[C@H](CN(O)C=O)C(=O)N1C[C@@H](F)C[C@H]1C(=O)Nc1ccc(F)c[n+]1[O-] | 4 µg/mL (≈ 9.65 µM) | 4 µg/mL (≈ 9.65 µM) | – | – | 4 µg/mL (≈ 9.65 µM) | – | 0.06 µg/mL (≈ 0.145 µM) | > 16 µg/mL | 4 µg/mL (≈ 9.65 µM) | 16 µg/mL (≈ 38.6 µM) | 0.25 µg/mL (≈ 0.603 µM)
7 | CCCC[C@H](CN(O)C=O)C(=O)N1C[C@@H](C)C[C@H]1C(=O)Nc1ccc(F)c[n+]1[O-] | 0.25 µg/mL (≈ 0.609 µM) | 0.25 µg/mL (≈ 0.609 µM) | – | – | 0.25 µg/mL (≈ 0.609 µM) | – | 0.03 µg/mL (≈ 0.0731 µM) | 4 µg/mL (≈ 9.75 µM) | 0.0625 µg/mL (≈ 0.152 µM) | 0.5 µg/mL (≈ 1.22 µM) | 0.03 µg/mL (≈ 0.0731 µM)
8 | Cc1cnc(NC(=O)[C@@H]2C[C@H](F)CN2C(=O)[C@H](CC2CCCC2)CN(O)C=O)s1 | 1 µg/mL (≈ 2.34 µM) | 0.5 µg/mL (≈ 1.17 µM) | – | – | 0.5 µg/mL (≈ 1.17 µM) | – | 0.03 µg/mL (≈ 0.0703 µM) | > 16 µg/mL | 0.125 µg/mL (≈ 0.293 µM) | 1 µg/mL (≈ 2.34 µM) | 0.125 µg/mL (≈ 0.293 µM)
9 | O=CN(O)C[C@@H](CC1CCCC1)C(=O)N1C[C@@H](F)C[C@H]1C(=O)Nc1ccc(F)c[n+]1[O-] | 2 µg/mL (≈ 4.54 µM) | 2 µg/mL (≈ 4.54 µM) | – | – | 0.5 µg/mL (≈ 1.14 µM) | – | 0.03 µg/mL (≈ 0.0681 µM) | 8 µg/mL (≈ 18.2 µM) | 0.25 µg/mL (≈ 0.568 µM) | 4 µg/mL (≈ 9.08 µM) | 0.25 µg/mL (≈ 0.568 µM)
10 | Cc1cnc(NC(=O)[C@@H]2C[C@H](C)CN2C(=O)[C@H](CC2CCCC2)CN(O)C=O)s1 | 1 µg/mL (≈ 2.37 µM) | 1 µg/mL (≈ 2.37 µM) | – | – | 0.5 µg/mL (≈ 1.18 µM) | – | 0.03 µg/mL (≈ 0.071 µM) | 4 µg/mL (≈ 9.47 µM) | 0.25 µg/mL (≈ 0.592 µM) | 2 µg/mL (≈ 4.73 µM) | 0.5 µg/mL (≈ 1.18 µM)
11 | C[C@H]1C[C@@H](C(=O)Nc2ccc(F)c[n+]2[O-])N(C(=O)[C@H](CC2CCCC2)CN(O)C=O)C1 | 0.5 µg/mL (≈ 1.15 µM) | 0.5 µg/mL (≈ 1.15 µM) | – | – | 0.5 µg/mL (≈ 1.15 µM) | – | 0.03 µg/mL (≈ 0.0687 µM) | 2 µg/mL (≈ 4.58 µM) | 1 µg/mL (≈ 2.29 µM) | 1 µg/mL (≈ 2.29 µM) | 0.5 µg/mL (≈ 1.15 µM)
12 | CCCC[C@H](CN(O)C=O)C(=O)N1[C@H](C(=O)Nc2ncc(C)s2)C[C@H]2CCCC[C@@H]21 | 8 µg/mL (≈ 18.3 µM) | 8 µg/mL (≈ 18.3 µM) | – | – | 8 µg/mL (≈ 18.3 µM) | – | 0.03 µg/mL (≈ 0.0687 µM) | > 16 µg/mL | 0.5 µg/mL (≈ 1.15 µM) | 16 µg/mL (≈ 36.6 µM) | 0.03 µg/mL (≈ 0.0687 µM)
13 | CCCC[C@H](CN(O)C=O)C(=O)N1[C@H](C(=O)Nc2ccc(C)cn2)C[C@H]2CCCC[C@@H]21 | 8 µg/mL (≈ 18.6 µM) | 4 µg/mL (≈ 9.29 µM) | – | – | 8 µg/mL (≈ 18.6 µM) | – | 0.03 µg/mL (≈ 0.0697 µM) | > 16 µg/mL | 0.5 µg/mL (≈ 1.16 µM) | 16 µg/mL (≈ 37.2 µM) | 0.03 µg/mL (≈ 0.0697 µM)
14 | Cc1cnc(NC(=O)[C@@H]2C[C@H]3CCCC[C@@H]3N2C(=O)[C@H](CC2CCCC2)CN(O)C=O)s1 | 4 µg/mL (≈ 8.65 µM) | 4 µg/mL (≈ 8.65 µM) | – | – | 4 µg/mL (≈ 8.65 µM) | – | 0.03 µg/mL (≈ 0.0648 µM) | > 16 µg/mL | 0.5 µg/mL (≈ 1.08 µM) | 8 µg/mL (≈ 17.3 µM) | 0.5 µg/mL (≈ 1.08 µM)
15 | O=CN(O)C[C@@H](CC1CCCC1)C(=O)N1[C@H](C(=O)Nc2ccc(F)cn2)C[C@H]2CCCC[C@@H]21 | 4 µg/mL (≈ 8.69 µM) | 4 µg/mL (≈ 8.69 µM) | – | – | 4 µg/mL (≈ 8.69 µM) | – | 0.03 µg/mL (≈ 0.0651 µM) | > 16 µg/mL | 0.25 µg/mL (≈ 0.543 µM) | 4 µg/mL (≈ 8.69 µM) | 0.03 µg/mL (≈ 0.0651 µM)
16 | Cc1ccc(NC(=O)[C@@H]2C[C@H]3CCCC[C@@H]3N2C(=O)[C@H](CC2CCCC2)CN(O)C=O)nc1 | 4 µg/mL (≈ 8.76 µM) | 4 µg/mL (≈ 8.76 µM) | – | – | 4 µg/mL (≈ 8.76 µM) | – | 0.03 µg/mL (≈ 0.0657 µM) | > 16 µg/mL | 0.5 µg/mL (≈ 1.1 µM) | 8 µg/mL (≈ 17.5 µM) | 0.5 µg/mL (≈ 1.1 µM)
17 | O=C(O)c1cn(C2CC2)c2cc(N3CCNCC3)c(F)cc2c1=O [CIPROFLOXACIN] | 0.5 µg/mL (≈ 1.51 µM) | 1 µg/mL (≈ 3.02 µM) | < 0.0312 µg/mL | 0.25 µg/mL (≈ 0.754 µM) | 0.5 µg/mL (≈ 1.51 µM) | < 0.0312 µg/mL | – | – | – | – | –
18 | CC1(C)S[C@@H]2[C@H](NC(=O)Cc3ccccc3)C(=O)N2[C@H]1C(=O)O [PENICILLIN G] | 0.0625 µg/mL (≈ 0.187 µM) | 64 µg/mL (≈ 191 µM) | > 64 µg/mL | 2 µg/mL (≈ 5.98 µM) | 1 µg/mL (≈ 2.99 µM) | > 64 µg/mL | – | – | – | – | –
19 | CN[C@H](CC(C)C)C(=O)N[C@H]1C(=O)N[C@@H](CC(N)=O)C(=O)N[C@H]2C(=O)N[C@H]3C(=O)N[C@H](C(=O)N[C@H](C(=O)O)c4cc(O)cc(O)c4-c4cc3ccc4O)[C@H](O)c3ccc(c(Cl)c3)Oc3cc2cc(c3O[C@@H]2O[C@H](CO)[C@@H](O)[C@H](O)[C@H]2O[C@H]2C[C@](C)(N)[C@H](O)[C@H](C)O2)Oc2ccc(cc2Cl)[C@H]1O [VANCOMYCIN] | – | – | > 64 µg/mL | – | – | > 64 µg/mL | – | – | – | – | –

— ChEMBL document CHEMBL3352487, “Synthesis, antibacterial activity, and biological evaluation of formyl hydroxyamino derivatives as novel potent peptide deformylase inhibitors against drug-resistant bacteria” (Eur J Med Chem, 2014)
